# Test results from ChEMBL document CHEMBL1811809, “Design, synthesis and in vitro drug release investigation of new potential 5-FU prodrugs” (Eur J Med Chem, 2011).
# How the values were obtained:
# [1] = Antiproliferative activity against human fibroblasts after 48 hrs by resazurin reduction test; assay type: cell-based; conditions: Fibroblast
# [2] = test system: MCF7; test: Antiproliferative activity against human MCF7 cells after 48 hrs by resazurin reduction test; assay type: functional, cell-based; conditions: MCF7, 48 h
# Summary of the method: (§1)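 MCF 7 and PA 1 cells were kept as monolayers in MEM with 10% fetal calf serum, 1 mM pyruvate, vitamins, non-essential amino acids and gentamicin, at 37 °C and 5% CO₂. Cells were seeded at 5 × 10³ per well, left 16 h, then exposed continuously for 48 h; DMSO was 0.5% (v/v).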
# [3] = test system: PA-1; test: Antiproliferative activity against human PA1 cells after 48 hrs by resazurin reduction test; assay type: functional, cell-based; conditions: PA-1, 48 h
# Summary of the method: as §1, with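 “(v/v). Resazurin in serum- and phenol red-free MEM was added for 1 h at 37 °C, fluorescence read at ex 530/em 590 nm, and IC₅₀ taken from blank-corrected percent-of-control curves.” for “(v/v).”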
# [4] = Stability of the compound in PBS buffer assessed as degradation half life at 37 degC by HPLC analysis; assay type: physicochemical
# Summary of the method: (§2)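 Each compound came from a 10 mM stock in methanol or methanol/acetonitrile 85:15, diluted 1:10 into PBS, MEM or human plasma and held at 37 ± 2 °C. Aliquots taken over time were quenched with equal-volume 10 mM ammonium formate pH 3, centrifuged, filtered, diluted 3:10 and run on gradient HPLC-UV (ammonium formate pH 3/acetonitrile; 264/258 nm). Half-lives came from log concentration versus time plots, usually in triplicate.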
# [5] = Stability of the compound in MEM assessed as degradation half life at 37 degC by HPLC analysis; assay type: physicochemical; summary of the method: as §2
# [6] = Stability of the compound assessed as degradation half life in presence of plasma at 37 degC by HPLC analysis; assay type: ADME, cell-free; summary of the method: as §2
SMILES,IC50 [1] [µM],IC50 [2] [µM],IC50 [3] [µM],half-life [4] [min],half-life [5] [min],half-life [6] [min]
CC(=O)OC[C@H]1O[C@@H](Oc2ccc(N(C)C(=O)n3cc(F)c(=O)[nH]c3=O)cc2)[C@H](F)[C@@H](OC(C)=O)[C@@H]1OC(C)=O,> 50,> 50,> 50,–,–,–
CC(=O)OC[C@H]1O[C@@H](n2cc(F)c(=O)[nH]c2=O)[C@H](F)[C@@H](OC(C)=O)[C@@H]1OC(C)=O,> 50,> 50,> 50,–,–,–
CC(=O)OC[C@H]1O[C@@H](NC(=O)CCCCCNC(=O)n2cc(F)c(=O)[nH]c2=O)[C@H](F)[C@@H](OC(C)=O)[C@@H]1OC(C)=O,5,8.1,4,11,8,17
CC(=O)OC[C@H]1O[C@@H](NC(=O)CCCN(C)C(=O)n2cc(F)c(=O)[nH]c2=O)[C@H](F)[C@@H](OC(C)=O)[C@@H]1OC(C)=O,> 50,> 50,> 50,–,–,–
CC(=O)OC[C@H]1O[C@@H](NC(=O)CNC(=O)n2cc(F)c(=O)[nH]c2=O)[C@H](F)[C@@H](OC(C)=O)[C@@H]1OC(C)=O,6.4,11,3,3,2,6
CC(=O)OC[C@H]1O[C@@H](NC(=O)Cn2cc(F)c(=O)[nH]c2=O)[C@H](F)[C@@H](OC(C)=O)[C@@H]1OC(C)=O,> 50,> 50,> 50,–,–,–
CC(=O)OC[C@H]1O[C@@H](NC(=O)CCCNC(=O)n2cc(F)c(=O)[nH]c2=O)[C@H](F)[C@@H](OC(C)=O)[C@@H]1OC(C)=O,15,23,6,8,6,10
O=c1[nH]cc(F)c(=O)[nH]1 [FLUOROURACIL],11,–,5,–,–,–
